Experimental data taken from paper PMC5634022 (Journal of Insect Science, 2014).

System: CarE (carboxylesterase, EC3.1.1.1), final purified
Assay: esterase activity, Fast Blue B, Lineweaver-Burk
Format: biochemical, Dendrolimus superans
Details: read-out: K m (mol/liter); 35°C; kcat unit printed as s
In short: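 Carboxylesterase from sixth-instar larval tissue homogenate, purified at 4°C by ammonium sulfate precipitation, Sephadex G-25, DEAE-52 and hydroxyapatite chromatography. Enzyme incubated 10 min at 35°C with α- or β-naphthyl acetate at five concentrations (0.1875–3.0 × 10^-4 mol/liter). Stopped with SDS/Fast Blue B; read at 600 nm. Km and Vmax from Lineweaver–Burk plots. Kcat from SDS-PAGE molecular weight and Vmax.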

Km: 0.000162 mol/L
Compound: CC(=O)Oc1ccc2ccccc2c1 [β-NA]
